Active and inactive are the calls of the source. The rule behind the calls is not given here.

Tested on in one assay: not listed separately
In words: Antiinflammatory activity in human neutrophils assessed as inhibition of LPS-induced intracellular TNFalpha expression at 10 ug/mL after 3 hrs by flow cytometry. Format: functional, Neutrophil. More on the design: scale not given: the % may be the effect or the level left. The method, boiled down: (§1)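 Neutrophils were isolated from human blood: spun at 250g for 20 min, and the platelet-rich layer was discarded. The lower layer was spun at 1800g, and the buffy coat was layered on histopaque and spun at 700g. RBCs were lysed and the cells washed with PBS. Cells were given LPS plus compound for 3 h in a CO2 incubator, permeabilised, stained 30 min in the dark with conjugated anti-TNF-α mAb, and read by flow cytometry.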
In the case of `COc1ccc(C2CNC(=O)C2)cc1OC1CCCC1` (stereo not drawn) [ROLIPRAM], the Activity amounted to 52.85%.

Tested on in another assay: not listed separately
The experiment in a line: Antiinflammatory activity in human neutrophils assessed as inhibition of LPS-induced intracellular TNFalpha expression at 1 ug/mL after 3 hrs by flow cytometry. Format: functional, Neutrophil. More on the design: scale not given: the % may be the effect or the level left. Put shortly: as §1
For `CO[C@@H]1[C@@H](O)[C@@H](O)[C@H](O)[C@H](O)[C@H]1OC`, the Activity is reported as 39.16%.
On the same count and under the same terms, in the case of `CCCC(=O)O[C@H]1[C@H](OC(=O)CCC)[C@H](OC(=O)CCC)[C@@H](OC)[C@H](OC(=O)CCC)[C@H]1OC(=O)CCC` it was 52.47%.
For the molecule `CO[C@H]1[C@H](OC)[C@H]2OC(C)(C)O[C@H]2[C@@H]2OC(C)(C)O[C@H]12`, the Activity stood at 33.33%.
Regarding `CCC(=O)O[C@@H]1[C@@H](O)[C@@H](O)[C@H](O)[C@H](O)[C@H]1OC`, the Activity worked out at 20.91%.
The same measure, in the same setting: in the case of `CO[C@@H]1[C@@H](OC(=O)c2ccccc2)[C@@H](OC(=O)c2ccccc2)[C@H](OC(=O)c2ccccc2)[C@H](OC(=O)c2ccccc2)[C@H]1OC(=O)c1ccccc1` it was 51.71%; in that of `CO[C@H]1[C@H](O)[C@H]2OC(C)(C)O[C@H]2[C@@H]2OC(C)(C)O[C@@H]21`, 13.09%.
In the case of `CCC(=O)O[C@H]1[C@H](OC)[C@H]2OC(C)(C)O[C@H]2[C@@H]2OC(C)(C)O[C@H]12`, the Activity was 32.14%.
On the same count and under the same terms, the result for `CO[C@@H]1[C@@H](OC(C)=O)[C@@H](OC(C)=O)[C@H](OC(C)=O)[C@H](OC(C)=O)[C@H]1OC(C)=O` reads 33.46%; that for `CCC(=O)O[C@H]1[C@H](OC(=O)CC)[C@H](OC(=O)CC)[C@@H](OC)[C@H](OC(=O)CC)[C@H]1OC(=O)CC`, 30.79%; that for `C=CCO[C@H]1[C@H](OC)[C@H]2OC(C)(C)O[C@H]2[C@@H]2OC(C)(C)O[C@H]12`, 34.98%.
On the same count and under the same terms, the result for `CCO[C@H]1[C@H](OC)[C@H]2OC(C)(C)O[C@H]2[C@@H]2OC(C)(C)O[C@H]12` reads 38.4%; that for `CO[C@@H]1[C@@H](O)[C@@H](O)[C@H](O)[C@H](O)[C@H]1OC(C)=O`, 2.28%; that for `CO[C@@H]1[C@@H](O)[C@@H](O)[C@H](O)[C@H](O)[C@H]1OC(=O)C(C)C`, 17.85%.
For the molecule `CO[C@H]1[C@H](OC(C)=O)[C@@H](OC(C)=O)[C@@H](OC(C)=O)[C@H](O)[C@@H]1OC(C)=O`, the Activity came to 1.14%.
Still for that read-out and setting: the result for `CO[C@H]1[C@H](OC(C)=O)[C@H]2OC(C)(C)O[C@H]2[C@@H]2OC(C)(C)O[C@H]12` reads 42.58%.
The same measure, in the same setting: in the case of `CO[C@H]1[C@H](OC(=O)C(C)C)[C@H]2OC(C)(C)O[C@H]2[C@@H]2OC(C)(C)O[C@H]12` it was 20.65%; in that of `CO[C@@H]1[C@@H](OC(C)=O)[C@@H](OC(C)=O)[C@H](O)[C@H](OC(C)=O)[C@H]1OC(C)=O`, 33.46%; in that of `CO[C@H]1[C@H](Cl)[C@H]2OC(C)(C)O[C@H]2[C@@H]2OC(C)(C)O[C@@H]21`, 37.64%.
On the same count and under the same terms, the result for `CCO[C@@H]1[C@@H](O)[C@@H](O)[C@H](O)[C@H](O)[C@H]1OC` reads 36.5%; that for `CCCC(=O)O[C@@H]1[C@@H](O)[C@@H](O)[C@H](O)[C@H](O)[C@H]1OC`, 8.36%; that for `CO[C@H]1C(=O)[C@H]2OC(C)(C)O[C@H]2[C@@H]2OC(C)(C)O[C@@H]21`, 50.57%.
For the molecule `CCCC(=O)O[C@H]1[C@H](OC)[C@H]2OC(C)(C)O[C@H]2[C@@H]2OC(C)(C)O[C@H]12`, the Activity came out at 39.54%.
On the same count and under the same terms, the result for `C=CCO[C@@H]1[C@@H](O)[C@@H](O)[C@H](O)[C@H](O)[C@H]1OC` reads 29.65%.
Consider `CO[C@H]1[C@H](O)[C@@H](O)[C@@H](O)[C@H](O)[C@@H]1O` [METHYLINOSITOL], for which the Activity was found to be 30.03%.

Another assay deals with Neutrophil (Homo sapiens). The experiment in a line: Antiinflammatory activity in human neutrophils assessed as inhibition of LPS-induced intracellular TNFalpha expression.
With `CCCC(=O)O[C@H]1[C@H](OC(=O)CCC)[C@H](OC(=O)CCC)[C@@H](OC)[C@H](OC(=O)CCC)[C@H]1OC(=O)CCC`, the result was Active.
Still for that read-out and setting: the result for `CO[C@@H]1[C@@H](OC(=O)c2ccccc2)[C@@H](OC(=O)c2ccccc2)[C@H](OC(=O)c2ccccc2)[C@H](OC(=O)c2ccccc2)[C@H]1OC(=O)c1ccccc1` reads “Active”; that for `CO[C@H]1C(=O)[C@H]2OC(C)(C)O[C@H]2[C@@H]2OC(C)(C)O[C@@H]21`, “Active”.

The values above are taken from ChEMBL document CHEMBL1153348, “Semi-synthetic analogs of pinitol as potential inhibitors of TNF-alpha cytokine expression in human neutrophils” (2009).
